We go through 1 molecule from ChEMBL document CHEMBL4354873, “Rationally Designed Small-Molecule Inhibitors Targeting an Unconventional Pocket on the TLR8 Protein-Protein Interface” (J Med Chem, 2020).

The source made the active and inactive calls. The calls are words filed in the database; no cut-off is given here.

Assay [1] has as its target T1, Toll-like receptor 8 (Homo sapiens) (UniProt Q9NR97).
T1 sequence (whole entry): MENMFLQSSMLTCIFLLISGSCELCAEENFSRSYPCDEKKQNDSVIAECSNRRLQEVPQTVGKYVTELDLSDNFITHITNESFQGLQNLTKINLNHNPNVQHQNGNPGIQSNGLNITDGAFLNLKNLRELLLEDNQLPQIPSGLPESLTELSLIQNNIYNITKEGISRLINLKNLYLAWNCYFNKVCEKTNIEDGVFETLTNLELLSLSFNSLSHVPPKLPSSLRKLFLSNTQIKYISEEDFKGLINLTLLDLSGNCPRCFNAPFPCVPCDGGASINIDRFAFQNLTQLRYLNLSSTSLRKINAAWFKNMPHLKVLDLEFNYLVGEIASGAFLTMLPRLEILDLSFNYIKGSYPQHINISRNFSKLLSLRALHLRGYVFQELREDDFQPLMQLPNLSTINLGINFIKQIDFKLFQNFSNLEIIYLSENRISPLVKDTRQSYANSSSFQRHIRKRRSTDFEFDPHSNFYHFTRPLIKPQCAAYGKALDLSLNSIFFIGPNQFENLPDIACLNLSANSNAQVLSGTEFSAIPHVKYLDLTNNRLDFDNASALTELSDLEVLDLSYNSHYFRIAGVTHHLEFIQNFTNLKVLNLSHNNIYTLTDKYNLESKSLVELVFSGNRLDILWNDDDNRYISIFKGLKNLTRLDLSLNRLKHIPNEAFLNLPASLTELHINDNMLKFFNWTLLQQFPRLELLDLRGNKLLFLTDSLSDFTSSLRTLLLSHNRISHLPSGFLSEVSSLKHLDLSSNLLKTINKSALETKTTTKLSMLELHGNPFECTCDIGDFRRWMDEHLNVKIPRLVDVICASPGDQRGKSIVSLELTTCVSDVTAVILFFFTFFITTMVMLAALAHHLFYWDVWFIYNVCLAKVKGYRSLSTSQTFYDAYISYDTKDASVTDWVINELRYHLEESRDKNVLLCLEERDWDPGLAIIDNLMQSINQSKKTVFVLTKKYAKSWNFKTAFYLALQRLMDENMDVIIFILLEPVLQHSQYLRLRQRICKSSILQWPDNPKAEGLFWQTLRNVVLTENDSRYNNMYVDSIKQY
Put plainly: Inhibition of TLR8 in human monocytes assessed as reduction in R848-induced IL1beta production measured after 24 hrs by ELISA. Type of assay: cell-based. In outline: (§1)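 Human monocyte cell lines in RPMI 1640 with 10% FBS and 0.05 mM 2-mercaptoethanol, 1 × 10⁶/well, 24 h. After PBS washes, fresh RPMI added with R848 1 µg/mL and varying compound concentrations for 24 h. Supernatant TNF-α, IL-6 and IL-1β measured by ELISA.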
(An ELISA detects its analyte on a solid surface through an enzyme-linked reagent.)

Assay [2] deals with T2, Toll-like receptor 7 (Homo sapiens) (UniProt Q9NYK1).
T2 sequence (whole entry): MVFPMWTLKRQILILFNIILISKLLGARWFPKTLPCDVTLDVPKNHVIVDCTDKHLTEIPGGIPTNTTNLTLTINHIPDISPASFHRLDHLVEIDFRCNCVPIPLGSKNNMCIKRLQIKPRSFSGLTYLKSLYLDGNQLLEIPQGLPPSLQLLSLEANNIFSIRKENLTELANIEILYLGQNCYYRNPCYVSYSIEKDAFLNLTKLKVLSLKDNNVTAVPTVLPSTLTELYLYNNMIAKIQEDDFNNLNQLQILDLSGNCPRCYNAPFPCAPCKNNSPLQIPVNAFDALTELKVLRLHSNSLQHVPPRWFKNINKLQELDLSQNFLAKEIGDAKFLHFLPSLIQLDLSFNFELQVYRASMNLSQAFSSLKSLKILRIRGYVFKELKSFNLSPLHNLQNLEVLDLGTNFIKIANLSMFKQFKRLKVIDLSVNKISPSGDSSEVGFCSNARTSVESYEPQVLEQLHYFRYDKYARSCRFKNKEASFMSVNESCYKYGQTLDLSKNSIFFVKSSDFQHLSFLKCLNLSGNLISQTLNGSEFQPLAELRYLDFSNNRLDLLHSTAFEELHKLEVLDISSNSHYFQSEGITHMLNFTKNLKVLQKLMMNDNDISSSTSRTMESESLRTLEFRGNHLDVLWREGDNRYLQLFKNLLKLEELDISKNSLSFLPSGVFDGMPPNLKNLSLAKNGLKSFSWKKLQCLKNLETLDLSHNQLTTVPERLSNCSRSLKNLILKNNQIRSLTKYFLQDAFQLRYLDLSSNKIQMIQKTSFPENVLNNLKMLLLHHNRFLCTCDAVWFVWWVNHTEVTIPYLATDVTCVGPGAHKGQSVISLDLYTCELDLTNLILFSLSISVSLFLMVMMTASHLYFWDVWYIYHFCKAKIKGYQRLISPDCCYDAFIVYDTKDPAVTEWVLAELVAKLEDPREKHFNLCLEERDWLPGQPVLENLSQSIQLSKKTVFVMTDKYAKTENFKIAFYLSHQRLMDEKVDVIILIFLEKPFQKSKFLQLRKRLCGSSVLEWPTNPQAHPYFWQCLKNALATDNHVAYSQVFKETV
In words: Effect on TLR7-mediated signaling in human PBMC assessed as change in basal TNFalpha secretion up to 20 uM measured after 24 hrs by ELISA.

Assay [3] deals with T2, Toll-like receptor 7 (Homo sapiens). Put plainly: Inhibition of human TLR7 expressed in HEK-Blue cells assessed as inhibition of R848-induced NF-kappaB activation at 20 uM measured after 24 hrs by quanti-blue based SEAP reporter gene assay. Type of assay: cell-based. In a few lines:
(§2)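 HEK-Blue SEAP format: 4 × 10⁴ cells/well in DMEM with ligand plus compound, 24 h at 37 °C. Supernatant mixed with QUANTI-Blue up to 1 h, then A620 read. Ligands: Pam3CSK4 100 ng/mL (TLR1/2), Pam2CSK4 100 ng/mL (TLR2/6), poly(I:C) 5 µg/mL (TLR3), LPS 20 ng/mL (TLR4), flagellin 50 ng/mL (TLR5), R848 1 µg/mL (TLR7), R848 2 µg/mL (TLR8), ODN2006 0.5 µM (TLR9). Mean ± s.d.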

Assay [4] addresses Toll-like receptor 5 (Homo sapiens) (UniProt O60602). In words: Inhibition of human TLR5 expressed in HEK-Blue cells assessed as inhibition of flagellin-induced NF-kappaB activation at 20 uM measured after 24 hrs by quanti-blue based SEAP reporter gene assay. The class given is cell-based. In a few lines:
as §2
In general terms: In a reporter assay the amount or activity of a reporter protein is the signal.

Assay [5] deals with T1, Toll-like receptor 8 (Homo sapiens). Put plainly: Inhibition of TLR8 in human monocytes assessed as reduction in R848-induced TNFalpha production measured after 24 hrs by ELISA. The class given is cell-based. In a few lines:
as §1

For assay [6] the target is unchanged. Put plainly: Inhibition of R848 binding to human TLR8 ectodomain at 50 uM by isothermal titration calorimetry. Background: In ITC the heat of successive injections is recorded.
In assay [7] the target is TLR2/TLR6 (Homo sapiens) (UniProt O60603+Q9Y2C9). In words: Inhibition of human TLR2/6 expressed in HEK-Blue cells assessed as inhibition of Pam2CSK4-induced NF-kappaB activation at 20 uM measured after 24 hrs by quanti-blue based SEAP reporter gene assay. Type of assay: cell-based. In outline: as §2

Sequence of Toll-like receptor 5 (Homo sapiens) (O60602 whole entry): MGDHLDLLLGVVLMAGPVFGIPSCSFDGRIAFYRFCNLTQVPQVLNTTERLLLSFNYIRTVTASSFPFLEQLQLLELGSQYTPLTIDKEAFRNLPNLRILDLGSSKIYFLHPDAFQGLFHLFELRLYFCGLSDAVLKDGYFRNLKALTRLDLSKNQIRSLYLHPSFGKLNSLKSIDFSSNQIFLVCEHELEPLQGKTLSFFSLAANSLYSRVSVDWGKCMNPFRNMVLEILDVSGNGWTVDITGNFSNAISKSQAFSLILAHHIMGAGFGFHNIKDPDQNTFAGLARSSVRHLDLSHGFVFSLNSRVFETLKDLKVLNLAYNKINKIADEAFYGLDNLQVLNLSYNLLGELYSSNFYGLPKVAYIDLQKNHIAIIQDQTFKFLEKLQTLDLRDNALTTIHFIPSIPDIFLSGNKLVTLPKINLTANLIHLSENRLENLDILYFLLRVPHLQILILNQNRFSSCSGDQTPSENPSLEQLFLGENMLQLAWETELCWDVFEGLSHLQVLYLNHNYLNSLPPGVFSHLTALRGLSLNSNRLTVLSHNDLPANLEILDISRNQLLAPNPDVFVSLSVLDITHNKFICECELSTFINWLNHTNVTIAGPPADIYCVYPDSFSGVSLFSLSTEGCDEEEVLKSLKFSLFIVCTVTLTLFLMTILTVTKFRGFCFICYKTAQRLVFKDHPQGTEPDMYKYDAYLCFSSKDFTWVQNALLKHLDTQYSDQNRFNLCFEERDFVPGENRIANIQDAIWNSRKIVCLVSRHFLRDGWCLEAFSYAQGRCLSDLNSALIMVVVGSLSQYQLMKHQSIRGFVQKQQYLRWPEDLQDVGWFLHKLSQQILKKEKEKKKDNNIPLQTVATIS

As to `CSc1nnc(CCCO)n1-c1cc(C)c(C)c(C)c1`, the inhibition result in assay [1] and in assay [5] was “Dose-dependent effect” throughout. Also, the outcome in assay [2] was inactive. For the same molecule, the inhibition result in assay [3], in assay [4] and in assay [7] was “inactive” each time. Further, the inhibition entry in assay [6] was “Active”.
